CSC inhib: cancer stem cell viability inhibitors, primary screen, luminescence; cancer stem cell-like cells viability; 300,000 compounds, 1.1% hits; inhibition, % at 7.5 µM; in the data active = inhibition above about 75%; inconclusive = no clear call, values can overlap the other calls; tested in HMLE shEcad cells
T cruzi repl: inhibitors of intracellular T. cruzi growth, primary screen, luminescence, NIH3T3 host cells | T. cruzi beta-gal in NIH3T3, 90 h | inhibition, % (no concentration beside the values) | 300,000 compounds, 1.4% hits | AID 1885, 2009;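 active = mean inhibition across valid replicates above about 55%, limit read from the data; inconclusive = mean below that limit but half or more replicates reach it; inactive = mean below it, under half of replicates reach it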;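 note: signal also drops with host cell toxicity which is not excluded here; 0% = plate median of DMSO wells and 100% = zero luminescence signal; higher percent means less beta-gal luminescence so fewer parasites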
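Material: NIH/3T3 host cells with β-galactosidase reporter T. cruzi; Input: 5,000 host fibroblasts per well; Medium: DMEM, 2% fetal bovine serum; Compound: 50 nL DMSO compound solution per well; Schedule: 3 h host attachment, then at least 90 h co-culture; Detection: luminescent β-galactosidase signal after 60 min lysis.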
Beta apoptosis: inhibitors of cytokine-induced beta cell apoptosis, primary screen, luminescence; INS-1E cytokine-induced death, ATP luminescence, 48 h; percent of positive-control rescue, neutral wells zero; protection from apoptosis, % (no concentration beside the values); 300,000 compounds, 0.8% hits; AID 435005, 2010;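 active = Every replicate reaches about 75%, or at least half do and their mean reaches it too, limit read from the data; inconclusive = At least half of replicates reach the limit but their mean does not; inactive = Under half of replicates reach the limit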;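 note: 0% = cytokine-treated negative control wells and 100% = positive control rescue; higher means more ATP so stronger rescue from cytokine killing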
SKKanGAS inh: S. pyogenes SKKanGAS growth inhibitors in kanamycin, primary screen, streptokinase expression inhibitor project, SKKanGAS strain, BacTiter-Glo luminescence | 6 h | inhibition, % at 7.5 µM | 300,000 compounds, 1.3% hits;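 active = mean replicate score, as percent of positive control median, at least 50; inconclusive = mean below 50 but one replicate at or above 50; inactive = mean and every replicate below 50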;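 note: strain carries kanamycin resistance gene driven by streptokinase promoter and grows in 40 µg/ml kanamycin; loss of luminescence reflects streptokinase promoter inhibition or plain growth inhibition; 0% = median of DMSO wells and 100% = positive control at its reference dose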
Mdm2-MdmX inh: inhibitors of human Mdm2-MdmX association, primary screen, cell-based, luminescence, split luciferase, SaOS-2, uHTS. AID 485346, 2010. SaOS-2 split-luciferase Mdm2/MdmX complementation. inhibition, % at 8 µM. Protein Mdm4 (Homo sapiens) + E3 ubiquitin-protein ligase Mdm2 (Homo sapiens), …. 330,000 compounds, 3% hits;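 active = inhibition of at least 50% at 8 µM in the primary screen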
Target sequence (O15151 whole entry, looked up): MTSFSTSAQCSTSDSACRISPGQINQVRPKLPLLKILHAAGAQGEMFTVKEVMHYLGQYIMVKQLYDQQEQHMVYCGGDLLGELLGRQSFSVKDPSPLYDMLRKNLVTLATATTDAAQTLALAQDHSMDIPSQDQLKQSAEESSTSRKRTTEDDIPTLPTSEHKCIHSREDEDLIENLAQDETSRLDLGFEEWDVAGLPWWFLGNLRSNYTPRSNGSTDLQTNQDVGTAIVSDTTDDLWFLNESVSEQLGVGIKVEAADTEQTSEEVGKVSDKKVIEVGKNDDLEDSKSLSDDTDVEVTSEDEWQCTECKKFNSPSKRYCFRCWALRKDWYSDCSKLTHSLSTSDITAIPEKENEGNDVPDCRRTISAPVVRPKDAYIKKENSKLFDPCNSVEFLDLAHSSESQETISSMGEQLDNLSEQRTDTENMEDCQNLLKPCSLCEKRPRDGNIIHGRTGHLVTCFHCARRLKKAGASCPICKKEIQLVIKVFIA
Target sequence (Q00987 whole entry, looked up): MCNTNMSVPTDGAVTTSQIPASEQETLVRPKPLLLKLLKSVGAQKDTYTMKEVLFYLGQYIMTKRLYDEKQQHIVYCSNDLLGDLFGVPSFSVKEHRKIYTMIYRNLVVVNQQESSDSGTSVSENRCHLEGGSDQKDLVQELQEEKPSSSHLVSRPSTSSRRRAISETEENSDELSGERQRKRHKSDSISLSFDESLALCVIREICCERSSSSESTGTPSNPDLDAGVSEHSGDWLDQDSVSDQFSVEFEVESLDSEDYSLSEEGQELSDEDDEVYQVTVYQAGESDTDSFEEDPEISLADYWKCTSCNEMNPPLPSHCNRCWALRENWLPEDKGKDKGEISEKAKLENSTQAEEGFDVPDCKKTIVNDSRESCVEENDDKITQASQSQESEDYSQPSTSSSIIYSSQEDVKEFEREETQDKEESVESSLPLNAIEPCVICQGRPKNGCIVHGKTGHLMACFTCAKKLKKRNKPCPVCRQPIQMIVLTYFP
Calb FLC: C. albicans growth inhibition with fluconazole, primary screen, CaCi-2 strain, Alamar Blue fluorescence. C. albicans CaCi-2 (fluconazole-resistant clinical isolate) + fluconazole, 48 h. 300,000 compounds, 0.57% hits. AID 1979, 2009. growth inhibition, % (test concentration not listed);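 active = growth inhibition above about 58% in most replicates, limit read from the data, passing the limit was not always enough; inconclusive = exactly half the replicates above a set limit; inactive = most replicates below a set limit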;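 note: all wells also contain fluconazole at 8 µg/ml as a sub-toxic cotreatment; 0% = median of DMSO wells and 100% = median of geldanamycin control wells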
* hit, by the source's call; ? = inconclusive; nt = no result shown. Rows were chosen to be rich in hits. Some 5.7% of all compounds tested hit in one or more screens of this group.

SMILES | CSC inhib | T cruzi repl | Beta apoptosis | SKKanGAS inh | Mdm2-MdmX inh | Calb FLC
CC(C)=CCc1c2c(c3occ(-c4ccc(O)cc4)c(=O)c3c1O)C=CC(C)(C)O2 | -15 | 41 | 14 | 111* | -10 | -1
Cc1nn(CC(=O)NCCCc2ccccc2)c(C)c1[N+](=O)[O-] | -8 | -6 | 1 | -2 | 19 | 87*
CN(C)c1ccc(C(=O)OCC(=O)c2ccc[nH]2)cc1 | -7 | nt | 2 | nt | -102 | nt
CCc1ccc(/C=C2/Sc3ccccc3N(CC(=O)NCC3CCCO3)C2=O)cc1 (configuration not stated) | 11 | -6 | nt | 3 | -10 | 11
COc1ccc(CCNCC(O)COc2cccc(Br)c2)cc1 (configuration not stated) | 50 | 45 | 1 | -7 | -11 | 9
Cc1ccc(CNS(=O)(=O)c2ccc3c(c2)n(C)c(=O)n3C)cc1 | -6 | -22 | 10 | -5 | 30 | 5
CC1(C)CN(c2ccccc2)N(C(=O)c2ccc(F)cc2)C1=O | 92* | 17 | -11 | -1 | -3 | 5
CCOc1ccc(S(=O)(=O)Nc2ccn(C)n2)cc1 | nt | nt | nt | nt | 22 | nt
Cc1ccc(-c2cc(-c3ccccc3[N+](=O)[O-])[nH]n2)c(O)c1 | -8 | -9 | -3 | 4 | -77 | 36
Brc1ccc(-c2csc(N3CCCCCC3)n2)cc1 | 24 | -33 | 6 | 8 | -46 | -3
CC(NCc1cc(Br)ccc1OCC(=O)NCc1ccccc1)c1ccccc1 (configuration not stated) | nt | 60* | 4 | -3 | 37 | ?
COc1ccc(C(CCN)Cc2ccccc2)cc1 (configuration not stated) | -5 | 89* | 0 | -12 | -2 | -14
COc1ccccc1N1CCN(C2CCC(C)CC2)CC1 (configuration not stated) | -8 | -9 | 4 | 2 | -2 | -3
COc1ccccc1N1CCN(C(CNS(=O)(=O)c2cc(F)ccc2F)c2cccnc2)CC1 (configuration not stated) | 9 | 65* | 1 | -12 | 10 | -2
COC(=O)c1cc(NC(=O)c2cc(-c3ccccc3Cl)oc2C(F)(F)F)ccc1N1CCOCC1 | 89* | 31 | 11 | 13 | 36 | -1
Cc1ccc(-c2[nH]nc(N)c2N=Nc2ccccc2C)cc1 | 50 | -5 | -13 | 75* | 42 | 47
Clc1ccc2nnnc(-c3ccccc3)c2c1 | 99* | 21 | 99* | -1 | nt | 52
Cc1nn2c(N3CCN(C(=O)c4ccco4)CC3)cc(C(C)(C)C)nc2c1-c1ccccc1 | 12 | 41 | -5 | 62* | 49 | 2
O=[N+]([O-])c1ccc(NCCCNS(=O)(=O)c2ccc(Cl)cc2)c(Cl)c1 | 2 | 2 | 18 | -5 | 2 | -5
O=C(/C=C/c1cn(-c2ccccc2)nc1-c1ccccc1)Nc1ccc(C(=O)O)cc1 | 10 | 4 | 0 | 50* | 9 | -1
CCN1CCCC1CNC(=O)c1[nH]c2ccc(OC)cc2c1C (configuration not stated) | -6 | 16 | -9 | 3 | -38 | 3
Cc1c(C)n(CCCN(C)C)c2ncnc(Nc3ccc(F)cc3)c12 | -14 | 61* | -3 | 2 | 7 | 7
CCC(=O)OCCNc1cc(Sc2nccn2C)c2nonc2c1[N+](=O)[O-] | 25 | 55* | -1 | 23 | nt | 27
COc1ccc(C(C)(C)C)cc1NC(=O)CCCN1C(=O)NC(C)(C)C1=O | -7 | nt | 1 | nt | -31 | nt
Cc1noc(/C=C/N(C)C)c1S(=O)(=O)N1CCCC(C(=O)N2CCCCC2)C1 (configuration not stated) | 3 | 12 | 0 | 2 | -34 | 5
SMILES | CSC inhib | T cruzi repl | Beta apoptosis | SKKanGAS inh | Mdm2-MdmX inh | Calb FLC
Cn1cc(/C=N/n2cnc3sc4c(c3c2=O)CCCC4)c2ccccc21 | nt | 3 | -3 | -1 | 44 | 23
CC(C)(C)c1ccc(CN(Cc2ccco2)Cc2nnnn2C2CCCC2)cc1 | -4 | 41 | 22 | 51* | 33 | 11
CCOC(=O)N1CCN(S(=O)(=O)c2ccc(C(=O)NNc3nc4ccc(Cl)cc4s3)cc2)CC1 | 104* | -13 | 82* | 5 | 34 | -4
O=C(/C=C/c1ccc(F)cc1)NCC1(c2ccccc2)CCOCC1 | -4 | 5 | -1 | -7 | 5 | 53
COc1cc(OC)cc(-c2cc3ccc(OC)cc3cn2)c1 | 94* | nt | 36 | nt | -147 | nt
CCc1ccc(OCC(=O)OC(C)C(=O)Nc2ccc(Cl)cn2)cc1 (configuration not stated) | nt | nt | -2 | nt | -31 | nt
